According to ChEMBL document CHEMBL1136939, “Fluorinated isatin derivatives. Part 2. New N-substituted 5-pyrrolidinylsulfonyl isatins as potential tools for molecular imaging of caspases in apoptosis” (J Med Chem, 2009):
pIC50: −log10 of the molar value.

Columns and labels:
Caspase-1 = target: T1, Caspase-1 (Homo sapiens, UniProt P29466); assay: Inhibition of human recombinant caspase 1 assessed as accumulation of cleaved fluorogenic 7-amino-4-methylcoumarin after 10 mins
T1 sequence (P29466 whole entry): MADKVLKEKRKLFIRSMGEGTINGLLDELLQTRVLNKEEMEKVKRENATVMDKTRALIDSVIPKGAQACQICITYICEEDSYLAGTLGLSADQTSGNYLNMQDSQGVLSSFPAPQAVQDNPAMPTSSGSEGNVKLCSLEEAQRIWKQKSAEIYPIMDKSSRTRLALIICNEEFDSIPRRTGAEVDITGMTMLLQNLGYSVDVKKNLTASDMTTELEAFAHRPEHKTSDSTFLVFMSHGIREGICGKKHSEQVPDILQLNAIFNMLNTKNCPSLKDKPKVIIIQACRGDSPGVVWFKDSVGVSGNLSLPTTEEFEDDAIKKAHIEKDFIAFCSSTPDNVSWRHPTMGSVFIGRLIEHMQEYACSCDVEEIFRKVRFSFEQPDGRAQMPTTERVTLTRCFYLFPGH
Summary of the method: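 Ac-YVAD-AMC substrate, 10 µM final. Enzyme at 0.5 units per assay is preincubated 10 min at 37 °C with compound in DMSO, single doses 5 pM–500 µM final. Substrate is then added and reacts 10 more min. AMC is read at ex 360/em 460 nm. IC50 comes from nonlinear regression, mean ± SD of three assays.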

Caspase-3 = target: T2, Caspase-3 (Homo sapiens, UniProt P42574); assay: Inhibition of human recombinant caspase 3 assessed as accumulation of cleaved fluorogenic 7-amino-4-methylcoumarin after 10 mins
T2 sequence (P42574 whole entry): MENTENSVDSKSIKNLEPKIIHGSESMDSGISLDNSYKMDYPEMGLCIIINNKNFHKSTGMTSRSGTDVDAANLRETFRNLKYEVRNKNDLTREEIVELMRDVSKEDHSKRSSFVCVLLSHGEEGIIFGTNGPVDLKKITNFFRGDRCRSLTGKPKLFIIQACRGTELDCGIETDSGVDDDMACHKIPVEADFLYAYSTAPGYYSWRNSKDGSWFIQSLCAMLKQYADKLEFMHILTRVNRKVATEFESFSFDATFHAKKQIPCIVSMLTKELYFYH
Summary of the method: (§1)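 Ac-DEVD-AMC substrate, 10 µM final. Enzyme at 0.5 units per assay is preincubated 10 min at 37 °C in reaction buffer with compound in DMSO at 5 pM–500 µM final. Substrate reacts a further 10 min. AMC fluorescence is read at 360/460 nm. IC50 by nonlinear regression, mean ± SD of three assays.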

Caspase-6 = target: T3, Caspase-6 (Homo sapiens, UniProt P55212); assay: Inhibition of human recombinant caspase 6 assessed as accumulation of cleaved fluorogenic 7-amino-4-methylcoumarin after 10 mins
T3 sequence (P55212 whole entry): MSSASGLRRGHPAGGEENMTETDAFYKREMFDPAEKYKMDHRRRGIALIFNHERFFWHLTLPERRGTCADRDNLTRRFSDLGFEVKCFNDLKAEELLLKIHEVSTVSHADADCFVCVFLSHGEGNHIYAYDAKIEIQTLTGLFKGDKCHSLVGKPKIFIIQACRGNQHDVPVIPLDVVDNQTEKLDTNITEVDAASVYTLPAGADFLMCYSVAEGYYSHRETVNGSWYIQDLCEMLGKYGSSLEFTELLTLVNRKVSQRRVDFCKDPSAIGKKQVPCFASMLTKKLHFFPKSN
Summary of the method: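 Substrate Ac-VEID-AMC at 10 µM final, added after the enzyme (0.5 units per assay) has been preincubated 10 min at 37 °C with compound in DMSO at single doses of 5 pM–500 µM. Reaction runs 10 min, then AMC is read at ex 360, em 460 nm. IC50 by nonlinear regression; mean ± SD, n=3.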

Caspase-7 = target: T4, Caspase-7 (Homo sapiens, UniProt P55210); assay: Inhibition of human recombinant caspase 7 assessed as accumulation of cleaved fluorogenic 7-amino-4-methylcoumarin after 10 mins; summary of the method: as §1
T4 sequence (P55210 whole entry): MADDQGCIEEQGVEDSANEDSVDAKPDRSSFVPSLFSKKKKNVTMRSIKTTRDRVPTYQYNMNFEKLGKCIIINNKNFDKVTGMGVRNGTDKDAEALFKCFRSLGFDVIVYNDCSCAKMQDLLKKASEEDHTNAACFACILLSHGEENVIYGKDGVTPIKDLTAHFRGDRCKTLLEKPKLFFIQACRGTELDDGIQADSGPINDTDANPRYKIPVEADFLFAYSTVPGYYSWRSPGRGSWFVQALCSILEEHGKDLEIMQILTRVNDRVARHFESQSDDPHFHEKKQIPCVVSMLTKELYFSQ

| SMILES | pIC50 (Caspase-1) | pIC50 (Caspase-3) | pIC50 (Caspase-6) | pIC50 (Caspase-7) |
| --- | --- | --- | --- | --- |
| CN1C(=O)C(=O)c2cc(S(=O)(=O)N3CCC[C@H]3COc3ccccc3)ccc21 | < 3.30 | 8.62 | < 3.30 | 6.52 |
| COC[C@@H]1CCCN1S(=O)(=O)c1ccc2c(c1)C(=O)C(=O)N2CC(F)(F)CBr |  | 5.73 |  | 5.78 |
| COC[C@@H]1CCCN1S(=O)(=O)c1ccc2c(c1)C(=O)C(=O)N2Cc1ccc(OCC(O)CF)cc1 (stereo partly drawn) | < 3.30 | 6.84 | < 3.30 | 8.30 |
| COC[C@@H]1CCCN1S(=O)(=O)c1ccc2c(c1)C(=O)C(=O)N2CCC(O)CO (stereo partly drawn) | < 3.30 | 6.56 | < 3.30 | 7.21 |
| COC[C@@H]1CCCN1S(=O)(=O)c1ccc2c(c1)C(=O)C(=O)N2Cc1ccc(C(F)CBr)cc1 (stereo partly drawn) | < 3.30 | 7.37 | < 3.30 | 7.80 |
| C=CCOc1ccc(CN2C(=O)C(=O)c3cc(S(=O)(=O)N4CCC[C@H]4COC)ccc32)cc1 | < 3.30 | 8.00 | < 3.30 | 9.22 |
| C=CCCN1C(=O)C(=O)c2cc(S(=O)(=O)N3CCC[C@H]3COC)ccc21 | < 3.30 | 7.51 | < 3.30 | 7.30 |
| COC[C@@H]1CCCN1S(=O)(=O)c1ccc2c(c1)C(=O)C(=O)N2Cc1ccc(C(F)CO)cc1 (stereo partly drawn) | < 3.30 | 7.10 | < 3.30 | 8.12 |
| COC[C@@H]1CCCN1S(=O)(=O)c1ccc2c(c1)C(=O)C(=O)N2CCC1CO1 (stereo partly drawn) | < 3.30 | 6.82 | < 3.30 | 7.17 |
| COC[C@@H]1CCCN1S(=O)(=O)c1ccc2c(c1)C(=O)C(=O)N2CCC(O)CF (stereo partly drawn) | < 3.30 | 8.44 | < 3.30 | 7.00 |
| COC[C@@H]1CCCN1S(=O)(=O)c1ccc2c(c1)C(=O)C(=O)N2Cc1ccc(OCC2CO2)cc1 (stereo partly drawn) | < 3.30 | 7.38 | < 3.30 | 8.62 |
| COC[C@@H]1CCCN1S(=O)(=O)c1ccc2c(c1)C(=O)C(=O)N2C[C@H](O)CO | < 3.30 | 7.96 | < 3.30 | 7.37 |
| C=CCN1C(=O)C(=O)c2cc(S(=O)(=O)N3CCC[C@H]3COC)ccc21 | < 3.30 | 7.60 | < 3.30 | 7.62 |
| COC[C@@H]1CCCN1S(=O)(=O)c1ccc2c(c1)C(=O)C(=O)N2C[C@H]1CO1 | 5.50 | 7.77 | < 3.30 | 8.05 |
| C=CCCCCCCCCCN1C(=O)C(=O)c2cc(S(=O)(=O)N3CCC[C@H]3COC)ccc21 | < 3.30 | 7.13 | < 3.30 | 6.95 |
| C=Cc1ccc(CN2C(=O)C(=O)c3cc(S(=O)(=O)N4CCC[C@H]4COC)ccc32)cc1 | < 3.30 | 8.03 | < 3.30 | 8.14 |
| COC[C@@H]1CCCN1S(=O)(=O)c1ccc2c(c1)C(=O)C(=O)N2CCCCCCCCCC1CO1 (stereo partly drawn) | < 3.30 | 7.64 | < 3.30 | 7.21 |
| COC[C@@H]1CCCN1S(=O)(=O)c1ccc2c(c1)C(=O)C(=O)N2Cc1ccc(C2CO2)cc1 (stereo partly drawn) | < 3.30 | 8.18 | < 3.30 | 8.72 |
| COC[C@@H]1CCCN1S(=O)(=O)c1ccc2c(c1)C(=O)C(=O)N2C[C@H](O)CF | < 3.30 | 7.72 | < 3.30 | 6.46 |
| COC[C@@H]1CCCN1S(=O)(=O)c1ccc2c(c1)C(=O)C(=O)N2 | < 3.30 |  | < 3.30 |  |
| O=C1Nc2ccc(S(=O)(=O)N3CCC[C@H]3COc3ccccc3)cc2C1=O | < 3.30 |  | < 3.30 |  |
